{
  "source": "paper PMC11561146",
  "about": "(Communications Biology, 2024)",
  "key": {"[1]": {"test_system": "heme bound to TrK13-R539T", "assay": "Detection of AAS by HPLC, protein-bound heme after G-25 desalting", "format": "biochemical, Plasmodium falciparum", "details": "heme-TrK13 mixture desalted (G-25) before ART addition", "in_short": "(§1)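 Recombinant TrK13 protein (10 µM) was incubated with 60 µM reduced heme for 30 min at 37°C. Unbound heme was removed on a G-25 desalting column, then 72 µM test compound was added for another 30 min. Products were separated on a C4 column at 1 mL/min with 0.05% TFA water/acetonitrile (A/B 63/37 to 52/48 over 15 min, then 15 min hold). Detection was at 410 nm. AAS was expressed as a percentage of heme peak area (AUC); mean ± SD, three independent experiments.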"}, "[2]": {"test_system": "heme-bound TrK13-A578S", "assay": "Detection of AAS by UV-visible spectrophotometry", "format": "biochemical, Plasmodium falciparum", "details": "200 µM ART, 30 min", "in_short": "(§2)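 Purified recombinant protein (10 µM) is incubated for 1 h at room temperature with or without equimolar dithionite-reduced heme (or Zn-PPIX). It is then desalted on a G-25 spin column to remove unbound heme. The >5 kDa eluate is incubated with 200 µM ART or DOA for 30 min. Spectra are scanned at 250–700 nm for the Soret peak, with no-heme and no-ART controls.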"}, "[3]": {"test_system": "heme bound to TrK13-WT", "assay": "Detection of AAS by HPLC, protein-bound heme after G-25 desalting", "format": "biochemical, Plasmodium falciparum", "details": "heme-TrK13 mixture desalted (G-25) before ART addition", "in_short": "as §1"}, "[4]": {"test_system": "heme-bound TrK13-WT", "assay": "Detection of AAS by UV-visible spectrophotometry", "format": "biochemical, Plasmodium falciparum", "details": "for increase in the intensity of the 380 nm peak vs heme-bound protein without ART: 200 µM ART or DOA, 30 min, after G-25 desalting"}, "[5]": {"test_system": "heme-TrK13-C580Y complex", "assay": "Detection of AAS by UV-visible spectrophotometry", "format": "biochemical, Plasmodium falciparum", "details": "200 µM ART, 30 min", "in_short": "as §2"}, "[6]": {"assay": "Detection of ART activated species", "format": "biochemical", "details": "heme: ART or derivative 1:1.20, 30 min, reducing conditions", "in_short": "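Heme under reducing conditions was reacted with test compound for 30 min, with no protein. Mixtures were run on a C4 column at 1 mL/min using a 0.05% TFA water/acetonitrile gradient (A/B 63/37 to 52/48 over 15 min, then 15 min hold), with Soret detection at 410 nm. Free heme and AAS peaks were integrated, and AAS was given as a percentage of heme by AUC; mean ± SD, three independent experiments.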"}, "[7]": {"test_system": "heme-PfHRP2 complex", "assay": "Detection of AAS by UV-visible spectrophotometry", "format": "biochemical, Plasmodium falciparum", "details": "ART, 30 min"}, "[8]": {"biological_target": "T1, TrK13-WT (Plasmodium falciparum, UniProt Q8IDQ2)", "T1 sequence (Q8IDQ2 189-726)": "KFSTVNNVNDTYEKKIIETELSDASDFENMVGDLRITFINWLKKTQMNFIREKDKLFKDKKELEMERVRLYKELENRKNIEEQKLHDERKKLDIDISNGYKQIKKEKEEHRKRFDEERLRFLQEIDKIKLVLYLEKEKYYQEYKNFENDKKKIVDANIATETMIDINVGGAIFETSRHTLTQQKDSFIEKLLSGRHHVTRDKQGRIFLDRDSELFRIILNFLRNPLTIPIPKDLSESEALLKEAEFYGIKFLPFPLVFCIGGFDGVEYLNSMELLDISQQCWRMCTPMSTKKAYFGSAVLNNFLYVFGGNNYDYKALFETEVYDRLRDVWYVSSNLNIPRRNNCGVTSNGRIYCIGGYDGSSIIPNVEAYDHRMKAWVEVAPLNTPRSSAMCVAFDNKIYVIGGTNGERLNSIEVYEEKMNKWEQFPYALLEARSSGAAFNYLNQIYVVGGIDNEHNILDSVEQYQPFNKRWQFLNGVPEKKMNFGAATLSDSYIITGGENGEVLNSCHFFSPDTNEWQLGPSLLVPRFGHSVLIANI", "assay": "UV-visible spectrophotometry of heme binding"}, "[9]": {"test_system": "heme-TrK13-R539T complex", "assay": "Detection of AAS by UV-visible spectrophotometry", "format": "biochemical, Plasmodium falciparum", "details": "200 µM ART, 30 min", "in_short": "as §2"}, "[10]": {"biological_target": "heme-BSA complex (Bos taurus, UniProt P02769)", "sequence (P02769 25-607, one chain of several)": "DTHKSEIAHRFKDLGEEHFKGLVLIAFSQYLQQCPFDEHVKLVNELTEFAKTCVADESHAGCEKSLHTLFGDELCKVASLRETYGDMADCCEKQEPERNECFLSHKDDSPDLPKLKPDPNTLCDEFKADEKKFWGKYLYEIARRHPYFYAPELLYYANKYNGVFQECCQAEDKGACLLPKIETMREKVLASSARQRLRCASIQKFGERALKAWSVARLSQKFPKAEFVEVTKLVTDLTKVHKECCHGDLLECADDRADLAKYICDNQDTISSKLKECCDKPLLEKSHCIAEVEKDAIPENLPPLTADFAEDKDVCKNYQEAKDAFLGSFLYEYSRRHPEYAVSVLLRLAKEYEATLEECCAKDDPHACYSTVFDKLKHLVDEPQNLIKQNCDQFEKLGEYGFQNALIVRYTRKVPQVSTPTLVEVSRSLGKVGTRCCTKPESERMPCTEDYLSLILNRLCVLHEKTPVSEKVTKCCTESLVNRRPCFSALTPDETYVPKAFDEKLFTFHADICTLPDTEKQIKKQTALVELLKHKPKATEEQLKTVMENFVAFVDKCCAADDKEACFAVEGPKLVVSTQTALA", "assay": "Detection of AAS by UV-visible spectrophotometry", "format": "biochemical", "details": "ART, 30 min", "in_short": "as §2"}, "[11]": {"test_system": "recombinant TrK13-WT protein", "assay": "UV-visible spectrophotometry of TrK13-WT with metal salts", "format": "binding, Plasmodium falciparum", "details": "TrK13-WT 5 μM, metal salt 500 μM (100-times molar excess)"}, "[12]": {"test_system": "TrK13-QNG (E688Q-E691N-H697G)", "assay": "Ferene S colorimetric assay of iron binding", "design": "species or system Plasmodium falciparum", "details": "Ferene S assay with FAS"}, "[13]": {"test_system": "recombinant TrK13-WT protein", "assay": "Ferene S colorimetric assay of iron binding", "design": "species or system Plasmodium falciparum", "details": "TrK13-WT 5 μM, 30-times molar excess (150 μM) FAS, G-25 desalted"}, "[14]": {"biological_target": "T1, TrK13-WT", "assay": "Tryptophan fluorescence quenching by heme", "format": "binding"}, "[15]": {"biological_target": "T2, TrK13-R539T (Plasmodium falciparum, UniProt Q8IDQ2, R539T)", "T2 sequence (Q8IDQ2 189-726 R539T)": "T1 sequence (Q8IDQ2 189-726)", "assay": "Tryptophan fluorescence quenching by heme", "format": "binding"}, "[16]": {"biological_target": "T3, TrK13-C580Y (Plasmodium falciparum, UniProt Q8IDQ2, C580Y)", "T3 sequence (Q8IDQ2 189-726 C580Y)": "T1 sequence (Q8IDQ2 189-726)", "assay": "Tryptophan fluorescence quenching by heme", "format": "binding"}, "[17]": {"biological_target": "T4, TrK13-A578S (Plasmodium falciparum, UniProt Q8IDQ2, A578S)", "T4 sequence (Q8IDQ2 189-726 A578S)": "T1 sequence (Q8IDQ2 189-726)", "assay": "Tryptophan fluorescence quenching by heme", "format": "binding"}, "[18]": {"biological_target": "T1, TrK13-WT", "format": "binding", "details": "TrK13-WT 10 µM, 10-fold molar excess of competitor", "in_short": "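TrK13-WT (10 µM) was preincubated for 1 h at RT with 100 µM reduced heme or a heme analog. Hemin-agarose beads (50% v/v suspension) were then added for 1 h at RT, rotating, in MOPS pH 7.4. Beads were washed five times with MOPS. Bound protein was eluted in Laemmli buffer and resolved by SDS-PAGE with Coomassie staining. Band pixel intensity was expressed relative to the no-competitor band, set as 100%.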"}, "[19]": {"details": "protein 10 µM, heme 0–5 µM, excitation 295 nm"}, "[20]": {"details": "tryptophan fluorescence quenching"}},
  "note": "Entries after “also recorded” stand apart in the source; their conditions may differ.",
  "data": [
    {"smiles": "C[C@@H]1CC[C@H]2[C@@H](C)C(=O)O[C@@H]3O[C@@]4(C)CC[C@@H]1[C@]32OO4", "note": "[ART, artemisinin]", "values": [
      {"measurement": "Percentage of AAS versus heme (area under the curve)", "setting": "[1]", "result": "~ 30%"},
      {"measurement": "increase in peak intensity at 380 nm", "setting": "[2]", "result": "~ 176%"},
      {"measurement": "Percentage of AAS versus heme (area under the curve)", "setting": "[3]", "result": "~ 50%"},
      {"measurement": "increase in the intensity of the 380 nm peak vs heme-bound protein without ART", "setting": "[4]", "result": "~ 42%"},
      {"measurement": "increment in the 380 nm absorbance peak after addition of ART", "setting": "[4]; Fe^3+ hemin not pre-reduced to Fe^2+ heme", "result": "No increment"},
      {"measurement": "increase in peak intensity at 380 nm", "setting": "[5]", "result": "barely detectable increase"},
      {"measurement": "AAS peaks in the HPLC chromatogram at 410 nm", "setting": "[6]", "result": "additional peaks"},
      {"measurement": "AAS formation (peak absorbance at 380 nm)", "setting": "[7]", "result": "no AAS formation"},
      {"measurement": "changes in the spectral profile of TrK13-WT at 250–700 nm (direct interaction)", "setting": "[8]; TrK13-WT 10 µM with excess (200 µM) ART, no heme", "result": "no visible changes"},
      {"measurement": "increase in peak intensity at 380 nm", "setting": "[9]", "result": "barely detectable increase"},
      {"measurement": "AAS formation (peak absorbance at 380 nm)", "setting": "[10]", "result": "no AAS formation"}
    ]},
    {"smiles": "O=S(=O)([O-])[O-].O=S(=O)([O-])[O-].[Fe+3].[NH4+]", "note": "[FES, ferric ammonium sulfate]", "values": [
      {"measurement": "increase in the absorbance of TrK13-WT at 280 nm relative to TrK13-WT alone (no salts)", "setting": "[11]", "result": 12.84, "unit": "times"}
    ]},
    {"smiles": "O=S(=O)([O-])[O-].O=S(=O)([O-])[O-].[Fe+2].[NH4+].[NH4+]", "note": "[FAS, ferrous ammonium sulfate]", "values": [
      {"measurement": "reduction in absorbance at 595 nm in TrK13-QNG compared to TrK13-WT", "setting": "[12]", "result": "~ 33%"},
      {"measurement": "increase in the absorbance of TrK13-WT at 280 nm relative to TrK13-WT alone (no salts)", "setting": "[11]", "result": 5.82, "unit": "times"},
      {"measurement": "increase in the absorbance at 595 nm in the eluate vs FAS alone or TrK13-WT alone controls", "setting": "[13]", "result": "Approximately 10 fold"}
    ]},
    {"smiles": "C=CC1=C(C)c2cc3[nH]c(cc4nc(cc5[nH]c(cc1n2)c(C)c5C=C)C(C)=C4CCC(=O)O)c(CCC(=O)O)c3C.[Fe+3]", "note": "[heme, ferrous protoporphyrin IX]", "values": [
      {"measurement": "Stern-Volmer quenching constant (KSV)", "setting": "[14]; [19]", "result": 0.59, "unit": "µM⁻¹"},
      {"measurement": "Association constant (Ka)", "setting": "[14]; [20]", "result": 1.35, "unit": "E + 11 M^-1"},
      {"measurement": "Stern-Volmer quenching constant (KSV)", "setting": "[15]; [19]", "result": 1.17, "unit": "µM⁻¹"},
      {"measurement": "Association constant (Ka)", "setting": "[15]; [20]", "result": 7.86, "unit": "E + 07 M^-1"},
      {"measurement": "Kd", "setting": "[8]; read-out: Kd (double reciprocal plot of 1/ΔA versus 1/[heme]), TrK13-WT 10 µM titrated with heme 0-26 µM, G25 desalted", "result": "36.22 ± 0.1", "unit": "nM"},
      {"measurement": "Stern-Volmer quenching constant (KSV)", "setting": "[16]; [19]", "result": 1.75, "unit": "µM⁻¹"},
      {"measurement": "Association constant (Ka)", "setting": "[16]; [20]", "result": 1.47, "unit": "E + 07 M^-1"},
      {"measurement": "Stern-Volmer quenching constant (KSV)", "setting": "[17]; [19]", "result": 0.66, "unit": "µM⁻¹"},
      {"measurement": "Association constant (Ka)", "setting": "[17]; [20]", "result": 2.88, "unit": "E + 11 M^-1"}
    ]},
    {"smiles": "C[C@@H]1CC[C@H]2[C@@H](C)C(=O)O[C@@H]3O[C@@]4(C)CC[C@@H]1[C@]32O4", "note": "[DOA, deoxyartemisinin]", "values": [
      {"measurement": "increase in the intensity of the 380 nm peak vs heme-bound protein without ART", "setting": "[4]", "result": "no increase; also recorded: no hyperchromic shift"}
    ]},
    {"smiles": "C[C@H]1[C@@H](O)O[C@@H]2O[C@@]3(C)CC[C@H]4[C@H](C)CC[C@@H]1[C@@]24OO3", "note": "[DHA, dihydroartemisinin]", "values": [
      {"measurement": "AAS peaks in the HPLC chromatogram at 410 nm", "setting": "[6]", "result": "additional peaks"}
    ]},
    {"smiles": "C=CC1=C(C)c2cc3[nH]c(cc4nc(cc5[nH]c(cc1n2)c(C)c5CCC(=O)O)C(CCC(=O)O)=C4C)c(C)c3C=C", "note": "[PPIX, protoporphyrin IX]", "values": [
      {"measurement": "inhibition of TrK13-WT binding to hemin-agarose beads", "setting": "[18]", "result": "~ 50%"}
    ]},
    {"smiles": "C=CC1=C(C)c2cc3[n-]c(cc4[n-]c(cc5nc(cc1n2)C(C)=C5C=C)c(C)c4CCC(=O)O)c(CCC(=O)O)c3C.[Zn+2]", "note": "[Zn-PPIX]", "values": [
      {"measurement": "inhibition of TrK13-WT binding to hemin-agarose beads", "setting": "[18]", "result": "~ 65%"},
      {"measurement": "increase in absorbance at 380 nm on ART addition, Zn-PPIX instead of heme", "setting": "[4]; TrK13-WT with Zn-PPIX, then ART", "result": "no increase"}
    ]}
  ]
}
